What was measured:
[1] = Cmax in healthy human subjects at 8 mg/kg, iv administered as 30 mins infusion every 24 hrs measured on day 4; format: ADME, organism-based; set-up: dose 8 mg/kg, route intravenous; details: in vivo
[2] = Mean residence time in adult human subjects at 6 mg/kg, iv administered as single dose 30 mins infusion; format: ADME, organism-based; set-up: dose 6 mg/kg, route intravenous; details: in vivo
[3] = Cmax in nonobese adult human at 4 mg/kg, iv administered as single dose 30 mins infusion; format: ADME, organism-based; set-up: dose 4 mg/kg, route intravenous; details: in vivo
[4] = Cmax in adult human with hepatic impairment at 6 mg/kg, iv administered as single dose 30 mins infusion; format: ADME, organism-based; set-up: dose 6 mg/kg, route intravenous; details: in vivo
[5] = Half life in nonobese human at 4 mg/kg, iv administered as single dose 30 mins infusion; format: ADME, organism-based; set-up: dose 4 mg/kg, route intravenous; details: in vivo
[6] = Cmax in healthy human at 8 mg/kg, iv administered as 30 mins infusion every 24 hrs measured on day 1; format: ADME, organism-based; set-up: dose 8 mg/kg, route intravenous; details: in vivo
[7] = AUC (0 to infinity) in healthy human at 8 mg/kg, iv administered as 30 mins infusion every 24 hrs measured on day 7; format: ADME, organism-based; set-up: dose 8 mg/kg, route intravenous, time infinity; details: plasma
[8] = Clearance in healthy human at 6 mg/kg, iv administered as 30 mins infusion every 24 hrs measured on day 7; format: ADME, organism-based; set-up: dose 6 mg/kg, route intravenous; details: in vivo
[9] = Apparent volume of distribution during terminal phase in healthy human subjects at 8 mg/kg, iv administered as 30 mins infusion every 24 hrs measured on day 1; format: ADME, organism-based; set-up: dose 8 mg/kg, route intravenous; details: in vivo
[10] = Plasma concentration in cancer patient with neutropenic fever at 6 mg/kg, iv administered as 30 mins infusion every 24 hrs measured after 24 hrs; format: ADME, organism-based; set-up: dose 6 mg/kg, route intravenous; details: human
Procedure, shortened: (§1)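 29 adult oncology patients with neutropenic fever received 6 mg/kg (total body weight) daptomycin as a 30-min IV infusion every 24 h. Plasma was sampled predose, at end of infusion, and 0.5, 1, 2, 4, 8, 12 and 24 h after infusion start. Total drug was measured by validated HPLC (linear 1–100 μg/ml, detection limit 1 μg/ml). Tmax was the observed value, analysed noncompartmentally.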

[11] = Apparent volume of distribution during terminal phase in healthy human subjects at 10 mg/kg, iv administered as 30 mins infusion every 24 hrs measured on day 4; format: ADME, organism-based; set-up: dose 10 mg/kg, route intravenous; details: in vivo
[12] = AUC (0 to infinity) in healthy human at 4 mg/kg, iv administered as 30 mins infusion every 24 hrs measured on day 7; format: ADME, organism-based; set-up: time infinity, dose 4 mg/kg, route intravenous; details: plasma
[13] = Plasma concentration in nonobese adult human at 4 mg/kg, iv administered as single dose 30 mins infusion measured after 24 hrs; format: ADME, organism-based; set-up: dose 4 mg/kg, route intravenous
[14] = Clearance in healthy human subjects at 12 mg/kg, iv administered as 30 mins infusion every 24 hrs measured on day 14; format: ADME, organism-based; set-up: dose 12 mg/kg, route intravenous; details: in vivo
[15] = AUC (0 to infinity) in adult human subjects at 6 mg/kg, iv administered as single dose 30 mins infusion; format: ADME, organism-based; set-up: time infinity, dose 6 mg/kg, route intravenous; details: plasma
[16] = Clearance in healthy human subjects at 12 mg/kg, iv administered as 30 mins infusion every 24 hrs measured on day 4; format: ADME, organism-based; set-up: dose 12 mg/kg, route intravenous; details: in vivo
[17] = Plasma concentration in moderately obese adult human at 4 mg/kg, iv administered as single dose 30 mins infusion measured after 24 hrs; format: ADME, organism-based; set-up: dose 4 mg/kg, route intravenous
[18] = Half life in adult human with hepatic impairment at 6 mg/kg, iv administered as single dose 30 mins infusion; format: ADME, organism-based; set-up: dose 6 mg/kg, route intravenous; details: in vivo
[19] = Unbound fraction in healthy human plasma at 8 mg/kg, iv administered as 30 mins infusion every 24 hrs measured on day 1; format: ADME, organism-based; set-up: dose 8 mg/kg, route intravenous
[20] = AUC (0 to infinity) in healthy human at 4 mg/kg, iv administered as single dose 30 mins infusion; format: ADME, organism-based; set-up: time infinity, dose 4 mg/kg, route intravenous; details: plasma
[21] = Renal clearance in nonobese human at 4 mg/kg, iv administered as single dose 30 mins infusion; format: ADME, organism-based, Kidney; set-up: dose 4 mg/kg, route intravenous; details: in vivo, read-out: CL_renal (converted)
[22] = AUC (0 to infinity) in nonobese human at 4 mg/kg, iv administered as single dose 30 mins infusion; format: ADME, organism-based; set-up: time infinity, dose 4 mg/kg, route intravenous; details: plasma
[23] = Cmax in old healthy human at 4 mg/kg, iv administered as single dose 30 mins infusion; format: ADME, organism-based; set-up: dose 4 mg/kg, route intravenous; details: in vivo
[24] = AUC (0 to infinity) in young healthy human at 4 mg/kg, iv administered as single dose 30 mins infusion; format: ADME, organism-based; set-up: dose 4 mg/kg, route intravenous, time infinity; details: plasma
[25] = Clearance in healthy human subjects at 12 mg/kg, iv administered as 30 mins infusion every 24 hrs measured on day 1; format: ADME, organism-based; set-up: dose 12 mg/kg, route intravenous; details: in vivo
[26] = AUC (0 to infinity) in adult human with hepatic impairment at 6 mg/kg, iv administered as single dose 30 mins infusion; format: ADME, organism-based; set-up: time infinity, dose 6 mg/kg, route intravenous; details: plasma
[27] = Clearance in nonobese adult human at 4 mg/kg, iv administered as single dose 30 mins infusion; format: ADME, organism-based; set-up: dose 4 mg/kg, route intravenous; details: in vivo
[28] = Cmax in healthy human subjects at 10 mg/kg, iv administered as 30 mins infusion every 24 hrs measured on day 4; format: ADME, organism-based; set-up: dose 10 mg/kg, route intravenous; details: in vivo
[29] = Apparent volume of distribution during terminal phase in healthy human subjects at 8 mg/kg, iv administered as 30 mins infusion every 24 hrs measured on day 4; format: ADME, organism-based; set-up: dose 8 mg/kg, route intravenous; details: in vivo
[30] = AUC (0 to infinity) in morbidly obese adult human at 4 mg/kg, iv administered as single dose 30 mins infusion; format: ADME, organism-based; set-up: time infinity, dose 4 mg/kg, route intravenous; details: plasma
[31] = Renal clearance in old healthy human at 4 mg/kg, iv administered as single dose 30 mins infusion; format: ADME, organism-based, Kidney; set-up: dose 4 mg/kg, route intravenous; details: in vivo, read-out: CL_renal (converted)
[32] = Clearance in healthy adult human at 6 mg/kg, iv administered as single dose 30 mins infusion; format: ADME, organism-based; set-up: dose 6 mg/kg, route intravenous; details: in vivo
Homo sapiens [33] = experiment: Unbound clearance in healthy human at 8 mg/kg, iv administered as 30 mins infusion every 24 hrs measured on day 1; format: ADME, organism-based; set-up: dose 8 mg/kg, route intravenous; details: in vivo
[34] = Apparent volume of distribution during terminal phase in healthy human subjects at 10 mg/kg, iv administered as 30 mins infusion every 24 hrs measured on day 14; format: ADME, organism-based; set-up: dose 10 mg/kg, route intravenous; details: in vivo
[35] = Apparent volume of distribution during terminal phase in healthy human at 6 mg/kg, iv administered as 30 mins infusion every 24 hrs measured on day 1; format: ADME, organism-based; set-up: dose 6 mg/kg, route intravenous; details: in vivo
[36] = AUC (0 to infinity) in healthy human at 8 mg/kg, iv administered as 30 mins infusion every 24 hrs measured on day 1; format: ADME, organism-based; set-up: time infinity, dose 8 mg/kg, route intravenous; details: plasma
[37] = Drug excretion in moderately obese adult human urine assessed as unchanged drug at 4 mg/kg, iv administered as single dose 30 mins infusion; format: ADME, organism-based; set-up: dose 4 mg/kg, route intravenous; details: read-out: Drug uptake
[38] = Cmax in adult human subjects at 6 mg/kg, iv administered as single dose 30 mins infusion; format: ADME, organism-based; set-up: dose 6 mg/kg, route intravenous; details: in vivo
Homo sapiens [39] = experiment: Unbound clearance in healthy human at 8 mg/kg, iv administered as 30 mins infusion every 24 hrs measured on day 7; format: ADME, organism-based; set-up: dose 8 mg/kg, route intravenous; details: in vivo
[40] = Tmax in cancer patient with neutropenic fever at 6 mg/kg, iv administered as 30 mins infusion every 24 hrs; format: ADME, organism-based; set-up: dose 6 mg/kg, route intravenous; details: human, in vivo; procedure, shortened: as §1
[41] = AUC (0 to infinity) in healthy human subjects at 10 mg/kg, iv administered as 30 mins infusion every 24 hrs measured on day 1; format: ADME, organism-based; set-up: time infinity, dose 10 mg/kg, route intravenous; details: plasma
[42] = Half life in healthy human subjects at 10 mg/kg, iv administered as 30 mins infusion every 24 hrs measured on day 14; format: ADME, organism-based; set-up: dose 10 mg/kg, route intravenous; details: in vivo
[43] = AUC (0 to infinity) in healthy human subjects at 10 mg/kg, iv administered as 30 mins infusion every 24 hrs measured on day 14; format: ADME, organism-based; set-up: time infinity, dose 10 mg/kg, route intravenous; details: plasma
[44] = Clearance in nonobese human subjects at 4 mg/kg, iv administered as single dose 30 mins infusion; format: ADME, organism-based; set-up: dose 4 mg/kg, route intravenous; details: in vivo
[45] = Volume of distribution at steady state in nonobese human at 4 mg/kg, iv administered as single dose 30 mins infusion; format: ADME, organism-based; set-up: dose 4 mg/kg, route intravenous; details: in vivo, read-out: Vdss

SMILES: CCCCCCCCCC(=O)N[C@@H](Cc1c[nH]c2ccccc12)C(=O)N[C@H](CC(N)=O)C(=O)N[C@@H](CC(=O)O)C(=O)N[C@@H]1C(=O)NCC(=O)N[C@@H](CCCN)C(=O)N[C@@H](CC(=O)O)C(=O)N[C@H](C)C(=O)N[C@@H](CC(=O)O)C(=O)NCC(=O)N[C@H](CO)C(=O)N[C@@H]([C@H](C)CC(=O)O)C(=O)N[C@@H](CC(=O)c2ccccc2N)C(=O)O[C@@H]1C
- Cmax [1]: 123 µg/mL
- MRT [2]: 12.4 h
- Cmax [3]: 46300 ng/mL
- Cmax [4]: 114 µg/mL
- half-life [5]: 482 min
- Cmax [6]: 116 µg/mL
- AUC(0-inf) [7]: 1130 µg·h/mL
- clearance [8]: 0.135 mL/min/kg
- Vd [9]: 0.103 L/kg
- concentration at 24 h [10]: 5670 ng/mL
- Vd [11]: 0.0983 L/kg
- AUC(0-inf) [12]: 494 µg·h/mL
- concentration at 24 h [13]: < 3300 ng/mL
- clearance [14]: 0.15 mL/min/kg
- AUC(0-inf) [15]: 928 µg·h/mL
- clearance [16]: 0.15 mL/min/kg
- concentration at 24 h [17]: 3440 ng/mL
- half-life [18]: 538 min
- fraction unbound at 1 day [19]: 0.09
- AUC(0-inf) [20]: 530 µg·h/mL
- CL renal at 0.5 h [21]: 5.88 mL/h/kg
- AUC(0-inf) [22]: 419 µg·h/mL
- Cmax [23]: 44000 ng/mL
- AUC(0-inf) [24]: 301 µg·h/mL
- clearance [25]: 0.167 mL/min/kg
- AUC(0-inf) [26]: 867 µg·h/mL
- clearance [27]: 0.245 mL/min/kg
- Cmax [28]: 141 µg/mL
- Vd [29]: 0.101 L/kg
- AUC(0-inf) [30]: 548 µg·h/mL
- CL renal at 0.5 h [31]: 4.27 mL/h/kg
- clearance [32]: 0.171 mL/min/kg
- CL (Homo sapiens [33]): 50 mL/h/kg
- Vd [34]: 0.0858 L/kg
- Vd [35]: 0.096 L/kg
- AUC(0-inf) [36]: 1130 µg·h/mL
- dose excreted at 0.5 h [37]: 51.8%
- Cmax [38]: 118 µg/mL
- CL (Homo sapiens [39]): 40.9 mL/h/kg
- Tmax [40]: 36 min
- AUC(0-inf) [41]: 1010 µg·h/mL
- half-life [42]: 474 min
- AUC(0-inf) [43]: 1080 µg·h/mL
- clearance [44]: 0.2 mL/min/kg
- Vd [45]: 0.11 L/kg
